20 compounds from ChEMBL document CHEMBL5335802, “Lead Optimization of the 5-Phenylpyrazolopyrimidinone NPD-2975 toward Compounds with Improved Antitrypanosomal Efficacy” (J Med Chem, 2024) can be followed below.

Series [1] has as its system Trypanosoma brucei. In words: Antitrypanosomal activity against Trypanosoma brucei assessed as inhibition of parasite growth incubated for 72 hrs by resazurin reagent fluorimetric analysis. The class given is functional, organism-based. To be noted: for IC50: read-out: pIC50 (converted).
The nature of series [2]: Cytotoxicity against human MRC5 cells incubated for 3 days by resazurin reagent fluorimetric analysis. The class given is toxicity, cell-based. On the technique in general: The colour change of resazurin is a common sign of viable cells or microbes.
Series [3] can be described thus: Cytotoxicity against mouse Peritoneal macrophage cell incubated for 3 days by resazurin reagent fluorimetric analysis. Type of series: toxicity, cell-based. Particulars: peritoneal macrophages.
The nature of series [4]: Metabolic stability in human liver microsomes assessed as drug metabolism in phase-I stage. Type of series: ADME, Microsome. (Microsomes from liver hold many membrane-bound enzymes, among them those of drug oxidation.)
A short description of series [5]: Metabolic stability in human liver microsomes assessed as parent compound remaining in phase-II metabolism measured after 1 hr. Type of series: ADME, Microsome. Particulars: read-out: Stability.
The nature of series [6]: Metabolic stability in mouse liver microsomes assessed as parent compound remaining in phase-II metabolism measured after 1 hr. The class given is ADME, Microsome. To be noted: read-out: Stability.
Series [7] is described as follows: Toxicity in mouse infected with Trypanosoma brucei Squib 427 trypomastigotes assessed as animal death at 10 mg/kg,po bid administrated for 5 consecutive days measured after 60 days. Type of series: organism-based. Particulars: in vivo, 1440 h, time 60 day.
The subject of the next series is Plasmodium falciparum. In words: Antiplasmodial activity against Plasmodium falciparum assessed as inhibition of parasite growth incubated for 72 hrs by resazurin reagent fluorimetric analysis. Type of series: functional, organism-based.
For series [8], the system named is Trypanosoma brucei. In words: Antitrypanosomal activity against Trypanosoma brucei Squib 427 trypomastigotes infected in mouse model assessed as reduction in parasitemia at 25 mg/kg,po bid administrated for 5 consecutive days. Type of series: functional, organism-based. The gist of the method: (§1)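 Female Swiss mice (15-20 g), three per group, infected IP with 10^4 T. brucei Squib 427 trypomastigotes. Dosing PO b.i.d. for 5 days in PEG400; first dose 30 min before infection. Vehicle and suramin (10 mg/kg IP s.i.d., 5 days) controls. Parasitemia counted microscopically in tail-vein blood drops at several time points up to 63 dpi. Clinical or adverse effects observed.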

Series [9] concerns Trypanosoma brucei. In words: Antitrypanosomal activity against Trypanosoma brucei Squib 427 trypomastigotes infected in mouse model assessed as reduction in parasitemia at 50 mg/kg,po bid administrated for 5 consecutive days by microscopic analysis. The class given is functional, organism-based. The gist of the method: as §1
Series [10] in a line: Toxicity in mouse infected with Trypanosoma brucei Squib 427 trypomastigotes assessed as animal death at 25 mg/kg,po bid administrated for 5 consecutive days. Type of series: organism-based. Particulars: in vivo. Summed up:
(§2)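 Female Swiss mice (15-20 g), groups of three, infected IP with 10⁴ T. brucei Squib 427 trypomastigotes. Compound given PO b.i.d. for 5 days in PEG400 (formulated at 12.5 and 6.25 mg/mL, up to 100 μL/25 g body weight). First dose 30 min before infection. PEG400 vehicle control group included. Animals observed for clinical or adverse effects and survival; tail-vein parasitemia checked microscopically until 63 dpi.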

A short description of series [11]: Toxicity in mouse infected with Trypanosoma brucei Squib 427 trypomastigotes assessed as animal death at 50 mg/kg,po bid administrated for 5 consecutive days measured after 60 days. Type of series: organism-based. To be noted: in vivo, 1440 h, time 60 day. The gist of the method:
as §2

Series [12] has as its system Trypanosoma brucei. In words: Antitrypanosomal activity against Trypanosoma brucei Squib 427 trypomastigotes infected in mouse model assessed as reduction in parasite growth in blood at 25 mg/kg,po bid administrated for 5 consecutive days by SL-RNA qPCR assay. The class given is functional, organism-based. The gist of the method: (§3)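 Surviving mice from the acute infection model (PO b.i.d., 5 days, PEG400) tested by SL-RNA qPCR. Peripheral blood erythrocyte-lysed before RNA extraction. Mice sedated with ketamine/xylazine and perfused; fat, brain and spleen pieces held in RNAlater overnight at 4 °C. Activation 10 min 45 °C, 10 min 95 °C; 40 cycles 95/50/60 °C, 15 s each; melting curve. Eef2 qPCR confirmed RNA extraction.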
(In general: Real-time PCR tracks product formation cycle by cycle.)

The subject of series [13] is Trypanosoma brucei. In words: Antitrypanosomal activity against Trypanosoma brucei Squib 427 trypomastigotes infected in mouse model assessed as reduction in parasite growth in blood at 50 mg/kg,po bid administrated for 5 consecutive days by SL-RNA qPCR assay. The class given is functional, organism-based. The gist of the method:
as §3

For series [14], the system named is Trypanosoma brucei. Kind of series: Antitrypanosomal activity against Trypanosoma brucei Squib 427 trypomastigotes infected in mouse model assessed as reduction in parasite growth in spleen at 25 mg/kg,po bid administrated for 5 consecutive days by SL-RNA qPCR assay. The class given is functional, organism-based. Summed up:
as §3

In series [15] the test system is Trypanosoma brucei. Kind of series: Antitrypanosomal activity against Trypanosoma brucei Squib 427 trypomastigotes infected in mouse model assessed as reduction in parasite growth in spleen at 50 mg/kg,po bid administrated for 5 consecutive days by SL-RNA qPCR assay. Type of series: functional, organism-based. Summed up: as §3
In series [16] the test system is Trypanosoma brucei. In words: Antitrypanosomal activity against Trypanosoma brucei Squib 427 trypomastigotes infected in mouse model assessed as reduction in parasite growth in fat at 25 mg/kg,po bid administrated for 5 consecutive days by SL-RNA qPCR assay. Type of series: functional, organism-based. The gist of the method: as §3
In series [17] the test system is Trypanosoma brucei. In words: Antitrypanosomal activity against Trypanosoma brucei Squib 427 trypomastigotes infected in mouse model assessed as reduction in parasite growth in fat at 50 mg/kg,po bid administrated for 5 consecutive days by SL-RNA qPCR assay. The class given is functional, organism-based. Summed up: as §3
The test system of series [18] is Trypanosoma brucei. Kind of series: Antitrypanosomal activity against Trypanosoma brucei Squib 427 trypomastigotes infected in mouse model assessed as reduction in parasite growth in brain at 25 mg/kg,po bid administrated for 5 consecutive days by SL-RNA qPCR assay. Type of series: functional, organism-based. The gist of the method:
as §3

Series [19] concerns Trypanosoma brucei. In words: Antitrypanosomal activity against Trypanosoma brucei Squib 427 trypomastigotes infected in mouse model assessed as reduction in parasite growth in brain at 50 mg/kg,po bid administrated for 5 consecutive days by SL-RNA qPCR assay. The class given is functional, organism-based. The gist of the method:
as §3

pIC50: −log10 of the molar value. Active and inactive are the calls of the source. The calls are words filed in the database; no cut-off is given here.

Take `O=c1[nH]c(-c2ccc(F)cc2)nc2c(C3CCCCC3)n[nH]c12`: the IC50 with Trypanosoma brucei [1] is 0.0398 µM. Further, in series [2], the IC50 at 3 days was more than 63.1 µM.
For `O=c1[nH]c(-c2ccc(F)cc2)nc2c(C3CCCC3)n[nH]c12`, the IC50 at 3 days in series [2] and in series [3] was more than 63.1 µM each time. In addition, the Stability entry in [4] was “Stable”. Further, the remaining at 1 h in series [5] and in series [6] was 69% each time.
As to `Cc1ccc(C(=O)Nc2ccc(S(=O)(=O)O)c3cc(S(=O)(=O)O)cc(S(=O)(=O)O)c23)cc1NC(=O)c1cccc(NC(=O)Nc2cccc(C(=O)Nc3cc(C(=O)Nc4ccc(S(=O)(=O)O)c5cc(S(=O)(=O)O)cc(S(=O)(=O)O)c45)ccc3C)c2)c1` [SURAMIN], in series [7], the Activity result was “Non-Toxic”.
Compound `Cc1n[nH]c2c(=O)[nH]c(-c3ccc(F)cc3)nc12` had an IC50 at 3 days in series [2] of more than 63.1 µM.
Still for that read-out and setting: the result for `CC(C)c1nn(CCO)c2c(=O)[nH]c(-c3ccc(F)cc3)nc12` reads more than 63.1 µM.
With `O=c1[nH]c(-c2ccc(F)cc2)nc2c(-c3ccccc3)n[nH]c12`, in the series with Trypanosoma brucei [1], the IC50 was 0.0501 µM. In addition, in series [2], the IC50 at 3 days is more than 63.1 µM.
As a reminder, the pIC50 is the negative decadic logarithm of the IC50, by convention in mol/L. As to `CC(C)c1n[nH]c2c(=O)[nH]c(Cc3ccccc3)nc12`, the pIC50 with Plasmodium falciparum is 5.90.
Take `CCn1nc(C(C)C)c2nc(-c3ccc(F)cc3)[nH]c(=O)c21`: in [2], the IC50 at 3 days was more than 63.1 µM.
Still for that read-out and setting: under `CC(C)c1nn(C(C)C)c2c(=O)[nH]c(-c3ccc(F)cc3)nc12` stands more than 63.1 µM; under `CCc1n[nH]c2c(=O)[nH]c(-c3ccc(F)cc3)nc12`, more than 63.1 µM.
As for `CC(C)c1nn(C)c2c(=O)[nH]c(-c3ccc(F)cc3)nc12`, the IC50 with Trypanosoma brucei [1] is 0.0794 µM. Also, the IC50 at 3 days in series [2] is more than 63.1 µM.
In the case of `CC(C)c1nn(CCC(N)=O)c2c(=O)[nH]c(-c3ccc(F)cc3)nc12`, the IC50 at 3 days in series [2] was more than 63.1 µM.
As to `O=c1[nH]c(-c2ccc(F)cc2)nc2cn[nH]c12`, the IC50 at 3 days in [2] is more than 63.1 µM.
In [2], `CC(C)c1[nH]nc2c(=O)n(C)c(-c3ccc(F)cc3)nc12` had an IC50 at 3 days of more than 63.1 µM.
The compound `CC(C)c1c2nc(-c3ccc(F)cc3)[nH]c(=O)c2nn1C` gave an IC50 at 3 days in series [2] of more than 63.1 µM.
Consider `COc1ccc(CCn2nc(C(C)C)c3nc(-c4ccc(F)cc4)[nH]c(=O)c32)cc1`, for which, in the series with Trypanosoma brucei [1] (read-out: IC50), the pIC50 is 5.49. The IC50 with Trypanosoma brucei [1] was 3.16 µM. The IC50 at 3 days in series [2] is more than 63.1 µM.
As to `CCCn1nc(C(C)C)c2nc(-c3ccc(F)cc3)[nH]c(=O)c21`, in series [2], the IC50 at 3 days was more than 63.1 µM.
Take `CC(C)c1n[nH]c2c(=O)[nH]c(-c3ccc(F)cc3)nc12`: the Stability entry in series [4] was “Stable”. Moreover, the remaining at 1 h in [5] and in series [6] was 69% throughout.
With `CC(C)(C)c1n[nH]c2c(=O)[nH]c(-c3ccc(F)cc3)nc12`, the IC50 at 3 days in series [2] and in series [3] was more than 63.1 µM in each case. For the same compound, the Stability result in series [4] is on record as “Stable”. Besides, the remaining at 1 h in series [5] and in [6] was 69% throughout. In addition, the result with Trypanosoma brucei [8], in the series on Trypanosoma brucei [9], in the series with Trypanosoma brucei [12], with Trypanosoma brucei [13], with Trypanosoma brucei [14] and with Trypanosoma brucei [15] was Active. Also, the result with Trypanosoma brucei [16], in the series on Trypanosoma brucei [17], in the series with Trypanosoma brucei [18] and in the series with Trypanosoma brucei [19] was Active. The Activity result in [10] and in [11] was “Non-Toxic” in each case.
Turning to `COCCn1nc(C(C)C)c2nc(-c3ccc(F)cc3)[nH]c(=O)c21`, in series [2], the IC50 at 3 days was more than 63.1 µM.
